Test results reported in ChEMBL document CHEMBL4715793 (J Med Chem, 2016).
pEC50: −log10 of the molar value. Activity calls are given as the source filed them. The rule behind the calls is not given here.

Legend:
Hepatitis C virus [1] = test: Synergistic antiviral activity against HCV J6/JFH/JC1 infected in human HuH7.5 cells assessed as combination index measured after 72 hrs in presence of daclatasvir by Chou-Talalay method; assay type: functional, Hepacivirus hominis
Hepatitis C virus [2] = test: Synergistic antiviral activity against HCV J6/JFH/JC1 infected in human HuH7.5 cells assessed as inhibition of viral protein levels at 6.25 uM in presence of daclatasvir measured after 72 hrs by western blot analysis; assay type: functional, organism-based; conditions: Hepacivirus hominis
In short: (§1)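 Huh7.5 cells infected with HCV (45 IU/cell) and simultaneously treated with compound (6.25 μM) alone, DAA alone, or both. […] Intracellular protein analysed by Western blot at 72 h. At least triplicate, mean ± SD, Student's t test.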

Hepatitis C virus [3] = test: Antiviral activity against HCV J6/JFH/JC1 harboring A156T mutant infected in human Huh7.5 cells assessed as inhibition of viral replication measured after 72 hrs by qRT-PCR analysis; assay type: functional, organism-based, Hepacivirus hominis; conditions: J6/JFH/JC1, Huh7.5, 72 h
Hepacivirus hominis = test: Inhibition of HCV NS3/4a protease
[4] = molecular target: T1, Chondroitin sulfate N-acetylgalactosaminyltransferase 1 (Homo sapiens) (UniProt Q8TDX6); test: Destabilization of CSGalNacT-1 in human Huh7.5 cells assessed as reduction in CSGalNacT-1 expression measured after 72 hrs by Western blot analysis; assay type: cell-based; conditions: dose 6.25-100 µM
T1 sequence (whole entry): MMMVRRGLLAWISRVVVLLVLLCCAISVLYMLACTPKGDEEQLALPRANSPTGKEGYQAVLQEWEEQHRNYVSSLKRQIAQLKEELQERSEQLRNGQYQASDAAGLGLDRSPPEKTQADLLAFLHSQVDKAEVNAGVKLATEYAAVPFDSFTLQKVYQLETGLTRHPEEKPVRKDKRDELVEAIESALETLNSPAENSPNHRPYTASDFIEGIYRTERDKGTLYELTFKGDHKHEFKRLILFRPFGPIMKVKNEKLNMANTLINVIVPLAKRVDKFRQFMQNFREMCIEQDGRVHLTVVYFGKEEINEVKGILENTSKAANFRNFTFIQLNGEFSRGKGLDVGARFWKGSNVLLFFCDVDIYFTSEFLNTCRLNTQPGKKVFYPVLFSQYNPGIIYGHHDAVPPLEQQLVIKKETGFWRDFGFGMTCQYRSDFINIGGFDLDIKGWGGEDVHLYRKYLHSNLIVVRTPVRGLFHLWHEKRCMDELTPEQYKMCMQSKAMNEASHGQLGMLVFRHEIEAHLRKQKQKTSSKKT

Hepatitis C virus [5] = test: Synergistic antiviral activity against HCV J6/JFH/JC1 infected in human HuH7.5 cells assessed as inhibition of viral protein levels at 6.25 uM in presence of simeprevir measured after 72 hrs by western blot analysis; assay type: functional, organism-based; conditions: Hepacivirus hominis; in short: as §1
Hepatitis C virus [6] = test: Antiviral activity against HCV infected in human HuH7.5 cells assessed as inhibition of viral protein level during early stage at 6.25 to 25 uM incubated for 2 hrs prior to compound washout followed by supplementation of fresh culture medium and measured after 72 hrs by Western blot analysis; assay type: functional, organism-based; conditions: Hepacivirus hominis; Huh-7; dose 6.25-25 µM
In short: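 Huh7.5 cells seeded 24 h earlier, infected with HCV (150 IU/cell) with simultaneous compound or solvent control for 2 h. Cells washed with PBS and given fresh medium. Intracellular RNA (qRT-PCR) and protein (Western blot) extracted at 72 h.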

[7] = molecular target: T1, Chondroitin sulfate N-acetylgalactosaminyltransferase 1 (Homo sapiens); test: Destabilization of CSGalNacT-1 in human Huh7.5 cells assessed as reduction in CSGalNacT-1 mRNA levels at 6.25 to 100 uM measured after 72 hrs by qRT-PCR analysis; assay type: cell-based; conditions: dose 6.25-100 µM
Hepatitis C virus [8] = test: Synergistic antiviral activity against HCV J6/JFH/JC1 infected in human HuH7.5 cells assessed as inhibition of viral protein levels at 6.25 uM in presence of sofosbuvir measured after 72 hrs by western blot analysis; assay type: functional, organism-based; conditions: Hepacivirus hominis; in short: as §1
[9] = Cytotoxicity against human Huh7.5 cells assessed as reduction in cell viability incubated for 72 hrs by MTT assay; assay type: cell-based
In short: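 Huh7.5 cells seeded at 3 × 10^4/cm2, grown 24 h, then exposed to compound for 72 h. Viability read by MTT assay. CC50 by Reed & Muench method, mean ± SD from three independent experiments.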

Hepatitis C virus [10] = test: Antiviral activity against HCV J6/JFH/JC1 harboring D168V mutant infected in human Huh7.5 cells assessed as inhibition of viral replication measured after 72 hrs by qRT-PCR analysis; assay type: functional, organism-based, Hepacivirus hominis; conditions: J6/JFH/JC1, Huh7.5, 72 h
[11] = molecular target: T1, Chondroitin sulfate N-acetylgalactosaminyltransferase 1 (Homo sapiens); test: Destabilization of CSGalNacT-1 in HCV infected human HuH7.5 cells assessed as reduction in CSGalNacT-1 mRNA levels at 6.25 to 100 uM measured after 72 hrs by qRT-PCR analysis; conditions: dose 6.25-100 µM
In short: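 Huh7.5 cells infected with HCV (45 IU/cell) and exposed to compound for 72 h. CSGalNAcT-1 protein measured by Western blot and mRNA by qRT-PCR. Error bars are SD of three independent experiments.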

[12] = molecular target: T1, Chondroitin sulfate N-acetylgalactosaminyltransferase 1 (Homo sapiens); test: Destabilization of CSGalNacT-1 in human Huh7.5 cells assessed as reduction in CSGalNacT-1 mRNA levels by gene chip assay; assay type: cell-based
[13] = Resistance ratio of EC50 for antiviral activity against HCV J6/JFH/JC1 harboring S282T mutant infected in human Huh7.5 cells to EC50 for antiviral activity against wild-type HCV J6/JFH/JC1 infected in human Huh7.5 cells; assay type: functional
[14] = Resistance ratio of EC50 for antiviral activity against HCV J6/JFH/JC1 harboring D168V mutant infected in human Huh7.5 cells to EC50 for antiviral activity against wild-type HCV J6/JFH/JC1 infected in human Huh7.5 cells; assay type: functional
[15] = Antiviral activity against HCV subtype 2a J6/JFH/JC1 infected in human Huh7.5 cells assessed as reduction in viral RNA levels measured after 72 hrs by qRT-PCR analysis; conditions: Hepatitis C virus, J6/JFH/JC1, Huh7.5, 72 h
Huh7.5 [16] = test: Effect on Hsc70 expression level in human Huh7.5 cells at 6.25 to 25 uM by Western blot analysis; assay type: functional, cell-based; conditions: dose 6.25-25 µM
Huh7.5 [17] = test: Effect on CD36 expression level in human Huh7.5 cells at 6.25 to 25 uM by Western blot analysis; assay type: functional, cell-based; conditions: dose 6.25-25 µM
[18] = Selectivity index, ratio of CC50 for cytotoxicity against human Huh7.5 cells assessed as reduction in cell viability incubated for 72 hrs by MTT assay to EC50 for antiviral activity against HCV genotype 2a J6/JFH/JC1 infected in human Huh7.5 cells assessed as reduction in viral RNA levels measured after 72 hrs by qRT-PCR analysis; assay type: toxicity, cell-based; conditions: read-out: Ratio CC50/EC50
Hepatitis C virus [19] = test: Antiviral activity against HCV subgenomic replicon harboring I377-3'del.S infected in human GS4.3 cells assessed as inhibition of viral replication at 0.23 to 18.52 uM after 72 hrs by qRT-PCR analysis; assay type: functional, organism-based; conditions: Hepacivirus hominis, Liver, dose 0.23-18.52 µM
In short: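 GS4.3 cells (Huh7 carrying HCV subgenomic replicon I377-3′del.S) seeded at 3 × 10^4/cm2, after 24 h treated with compound or solvent control. After 72 h intracellular RNA extracted and replicon RNA measured by qRT-PCR. Cytotoxicity checked by MTT at 72 h.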

Which results are given for `COc1cc(/C=C/c2ccccc2)c(C(=O)O)c(O)c1CC=C(C)C`?
CI (Hepatitis C virus [1]): 0.76; Activity (Hepatitis C virus [2]): Active; pEC50 (Hepatitis C virus [3]): 5.19; inhibition (Hepacivirus hominis): inactive; Activity [4]: Dose-dependent effect; Activity (Hepatitis C virus [5]): Active; Activity (Hepatitis C virus [6]): inactive; Activity [7]: inactive; Activity (Hepatitis C virus [8]): Active; CC50 at 72 h [9]: 91 µM; pEC50 (Hepatitis C virus [10]): 5.42; Activity [11]: inactive; Activity [12]: Active; Ratio EC50 [13]: 2.8; Ratio EC50 [14]: 1.3; pEC50 [15]: 5.50; Activity (Huh7.5 [16]): inactive; Activity (Huh7.5 [17]): inactive; selectivity ratio at 72 h [18]: 40; Activity (Hepatitis C virus [19]): inactive
